Values after ≈ are worked out from the molar mass of the structure shown.
Assays:
Enterovirus [1] = test: In vitro anti-rhinoviral activity against human rhinovirus serotypes 2,3,9,14,16,25 and 39; format: functional, organism-based
Enterovirus [2] = test: In vitro antirhinoviral activity against human rhinovirus serotypes 9,14 and 25; format: functional, organism-based
[3] = biological target: T1, Human rhinovirus A protease (Human rhinovirus sp.) (UniProt Q4U254);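 further: inhibition of the human rhinovirus 3C protease enzyme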
T1 sequence (whole entry): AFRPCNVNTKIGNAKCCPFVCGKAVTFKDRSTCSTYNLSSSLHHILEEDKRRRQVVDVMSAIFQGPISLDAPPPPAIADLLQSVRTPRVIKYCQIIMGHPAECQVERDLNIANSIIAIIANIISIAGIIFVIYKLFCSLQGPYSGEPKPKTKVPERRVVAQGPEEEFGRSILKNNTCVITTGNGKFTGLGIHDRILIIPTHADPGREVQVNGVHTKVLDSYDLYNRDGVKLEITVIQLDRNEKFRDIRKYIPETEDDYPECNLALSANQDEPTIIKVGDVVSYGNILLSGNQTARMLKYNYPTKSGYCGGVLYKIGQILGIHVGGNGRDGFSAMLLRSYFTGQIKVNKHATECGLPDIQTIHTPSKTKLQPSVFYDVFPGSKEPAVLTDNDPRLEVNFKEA

[4] = Compound was tested for human plasma protein binding; format: ADME, cell-free
How it was run: (§1)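 Ultrafiltration binding. Compound added from 1 mM and 0.1 mM stocks into heparinized dog or human plasma or pH 7.4 phosphate buffer, giving final 1 and 10 μM. Incubated 1 h at 37 °C, then centrifugal ultrafiltration. Filtrate and whole plasma quantified by LCMS with internal standard. % free = filtrate/whole plasma × 100. Three replicates per species per concentration.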

Canis familiaris = species on record: Canis familiaris; test: Compound was tested for plasma protein binding of dog; format: ADME, organism-based, Canis lupus familiaris; how it was run: as §1
[5] = Compound was tested for plasma concentration in CM-monkeys 7 hours after oral administration (50 mg/kg); format: ADME, organism-based, Macaca fascicularis; conditions: cynomolgus monkey
How it was run: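 Male CM-monkeys (BW ~3.9 kg, n = 3), single oral dose of 50 mg/kg in 80:20 propylene glycol:sterile water at 15.0 mg/mL. Blood sampled periodically up to 24 h post-dose. Plasma concentration at 7 h measured by LCMS. Parameters from noncompartmental analysis of individual concentration-time data.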

[6] = Compound was tested for plasma concentration in dogs 7 hours after oral administration (30 mg/kg); format: ADME, organism-based, Canis lupus familiaris; conditions: dog
How it was run: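 Male beagle dogs (BW ~9.3 kg, n = 3), single oral dose of 30 mg/kg. Vehicle was 80:20 propylene glycol:sterile water (15.0 mg/mL) or, in some studies, a 0.5% carboxymethyl cellulose suspension. Blood sampled up to 24 h. Plasma level at 7 h determined by LCMS. Noncompartmental analysis of individual concentration-time profiles.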

[7] = Compound was tested in vitro for loss of compound after 2 hours exposure to hepatocytes of dog at 25 uM concentration; format: ADME, organism-based, Canis lupus familiaris, Hepatocyte; conditions: read-out: Metabolism
[8] = Compound was tested in vitro for loss of compound after 2 hours exposure to hepatocytes of human at 25 uM concentration; format: ADME, organism-based, Hepatocyte; conditions: read-out: Metabolism
[9] = Compound was tested in vitro for loss of compound after 2 hours exposure to hepatocytes of monkey at 25 uM concentration; format: ADME, cell-based, Hepatocyte; conditions: simiiformes, read-out: Metabolism
[10] = Compound was tested in vitro for loss of compound after 30 min exposure to liver microsomes of dog at 25 uM concentration; format: ADME, organism-based, Canis lupus familiaris; conditions: read-out: Metabolism
How it was run: (§2)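 Pooled liver microsomes (dog, monkey or human; 1 mg/mL, 6–8 livers) with 2 mM NADPH in 100 mM potassium phosphate, pH 7.4, preincubated 1 min at 37 °C. Started with 25 μM compound, run 30 min, quenched with acetonitrile. Time-zero controls quenched before compound addition. Remaining compound by reversed-phase HPLC at 215 nm. Reported as % metabolized.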

[11] = Compound was tested in vitro for loss of compound after 30 min exposure to liver microsomes of human at 25 uM concentration; format: ADME, organism-based; conditions: read-out: Metabolism; how it was run: as §2
[12] = Thermodynamic aqueous solubility was determined; format: physicochemical; conditions: buffer
How it was run: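 1–2 mg compound stirred in 1 mL of pH 7.0, 50 mM phosphate buffer at room temperature for 4 h. Filtered through a 0.45 μm filter. Filtrate concentration determined by HPLC against a standard of known concentration.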

[13] = Half-life upon exposure to human plasma; format: ADME, organism-based
How it was run: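 Pooled heparinized human plasma (10 donors) or 100 mM potassium phosphate pH 7.4 buffer (n = 3 each), spiked to final 25 μM compound from acetonitrile stock. Incubated at 37 °C for 1–3 h with regular sampling. Protein precipitated with acetonitrile, then LC quantification against a 0.05–40 μg/mL standard curve. Half-life by linear regression of mean concentration-time data.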

Caco-2 = conditions: Homo sapiens
[14] = Compound was tested in vitro for loss of compound after 30 min exposure to liver microsomes of monkey at 25 uM concentration; format: ADME, Microsome; conditions: simiiformes, read-out: Metabolism; how it was run: as §2
Enterovirus [15] = test: In vitro antirhinoviral activity mean against human rhinovirus serotypes 2, 3, 9, 14, 16 and 25

Compound	EC50 (Enterovirus [1])	K obs / 1 [3]	concentration at 7 h [6]	metabolised at 0.5 h, 25 µM [10]	metabolised at 0.5 h, 25 µM [11]	solubility thermodynamic [12]	half-life [13]	Papp (Caco-2)	further results
Cc1cc(CCCOc2c(C)cc(-c3noc(C(F)(F)F)n3)cc2C)on1 [PLECONARIL]	136 nM	–	–	–	–	–	–	–	–
C#CC[C@@H](C(=O)N[C@H](/C=C/C(=O)OC1CCCCC1)C[C@@H]1CCNC1=O)n1cccc(NC(=O)c2cc(C)on2)c1=O	–	34000 M⁻¹ s⁻¹	–	–	–	–	–	–	EC50 (Enterovirus [2]): 406 nM
C#CC[C@@H](C(=O)N[C@H](/C=C/C(=O)OCc1ccccc1)C[C@@H]1CCNC1=O)n1cccc(NC(=O)c2cc(C)on2)c1=O	36 nM	300000 M⁻¹ s⁻¹	563 nM	67%	52%	22 µg/mL (≈ 37.6 µM)	258 min	18 10e-6 cm s-1	Free [4]: 13%; Free (Canis familiaris): 25%; concentration at 7 h [5]: 3 nM; metabolised at 2 h, 25 µM [7]: 61%; metabolised at 2 h, 25 µM [8]: 51%; metabolised at 2 h, 25 µM [9]: 69%
C#CC[C@@H](C(=O)N[C@H](/C=C/C(=O)OCC)C[C@@H]1CCNC1=O)n1cccc(NC(=O)c2cc(C)on2)c1=O [IMOCITRELVIR]	58 nM	223000 M⁻¹ s⁻¹	248 nM	45%	40%	377 µg/mL (≈ 720 µM)	396 min	6 10e-6 cm s-1	Free [4]: 34%; Free (Canis familiaris): 54%; concentration at 7 h [5]: 57 nM; metabolised at 2 h, 25 µM [7]: 12%; metabolised at 2 h, 25 µM [8]: 85%; metabolised at 2 h, 25 µM [9]: 79%; metabolised at 0.5 h, 25 µM [14]: 55%
C#CC[C@@H](C(=O)N[C@H](/C=C/C(=O)OCC(C)(C)C)C[C@@H]1CCNC1=O)n1cccc(NC(=O)c2cc(C)on2)c1=O	276 nM	128000 M⁻¹ s⁻¹	–	–	–	–	–	–	–
C#CC[C@@H](C(=O)N[C@H](/C=C(\C)C(=O)OCC)C[C@@H]1CCNC1=O)n1cccc(NC(=O)c2cc(C)on2)c1=O	1460 nM	12500 M⁻¹ s⁻¹	–	–	–	–	–	–	–
C#CC[C@@H](C(=O)N[C@H](/C=C/C(=O)OC1CCC1)C[C@@H]1CCNC1=O)n1cccc(NC(=O)c2cc(C)on2)c1=O	90 nM	207000 M⁻¹ s⁻¹	73 nM	53%	52%	25 µg/mL (≈ 45.5 µM)	198 min	14 10e-6 cm s-1	–
C#CC[C@@H](C(=O)N[C@H](/C=C/C(=O)OC(C)(C)C)C[C@@H]1CCNC1=O)n1cccc(NC(=O)c2cc(C)on2)c1=O	361 nM	60500 M⁻¹ s⁻¹	–	–	–	–	–	–	–
CC[C@@H](C(=O)N[C@H](/C=C/C(=O)OC(C)(C)C)C[C@@H]1CCNC1=O)n1cccc(NC(=O)c2cc(C)on2)c1=O	405 nM	45100 M⁻¹ s⁻¹	–	–	–	–	–	–	–
CC[C@@H](C(=O)N[C@H](/C=C/C(=O)OCc1ccccc1)C[C@@H]1CCNC1=O)n1cccc(NC(=O)c2cc(C)on2)c1=O	64 nM	210000 M⁻¹ s⁻¹	156 nM	69%	56%	41 µg/mL (≈ 71.2 µM)	150 min	11 10e-6 cm s-1	Free [4]: 8%; Free (Canis familiaris): 20%; metabolised at 2 h, 25 µM [7]: 55%; metabolised at 2 h, 25 µM [8]: 27%
C#CC[C@@H](C(=O)N[C@H](/C=C/C(=O)OC1CCCC1)C[C@@H]1CCNC1=O)n1cccc(NC(=O)c2cc(C)on2)c1=O	174 nM	186000 M⁻¹ s⁻¹	160 nM	76%	59%	15 µg/mL (≈ 26.6 µM)	750 min	36 10e-6 cm s-1	Free [4]: 7%; Free (Canis familiaris): 20%
CCOC(=O)/C=C/[C@H](C[C@@H]1CCNC1=O)NC(=O)[C@H](Cc1ccc(F)c(F)c1)n1cccc(NC(=O)c2cc(C)on2)c1=O	11 nM	–	–	57%	81%	25 µg/mL (≈ 40.9 µM)	84 min	35 10e-6 cm s-1	metabolised at 2 h, 25 µM [8]: 94%
CC[C@@H](C(=O)N[C@H](/C=C/C(=O)OC(C)C)C[C@@H]1CCNC1=O)n1cccc(NC(=O)c2cc(C)on2)c1=O	–	36000 M⁻¹ s⁻¹	–	–	–	–	–	–	EC50 (Enterovirus [2]): 322 nM
CC[C@@H](C(=O)N[C@H](/C=C/C(=O)OC1CCC1)C[C@@H]1CCNC1=O)n1cccc(NC(=O)c2cc(C)on2)c1=O	76 nM	170000 M⁻¹ s⁻¹	222 nM	46%	49%	192 µg/mL (≈ 356 µM)	552 min	10 10e-6 cm s-1	Free [4]: 33%; Free (Canis familiaris): 42%
C#CC[C@@H](C(=O)N[C@H](/C=C/C(=O)OC1CCCCCC1)C[C@@H]1CCNC1=O)n1cccc(NC(=O)c2cc(C)on2)c1=O	–	47000 M⁻¹ s⁻¹	–	–	–	–	–	–	EC50 (Enterovirus [2]): 812 nM
CC[C@@H](C(=O)N[C@H](/C=C/C(=O)OCC(C)(C)C)C[C@@H]1CCNC1=O)n1cccc(NC(=O)c2cc(C)on2)c1=O	310 nM	38200 M⁻¹ s⁻¹	–	–	–	–	–	–	–
C#CC[C@@H](C(=O)N[C@H](/C=C/C(=O)OC(C)C)C[C@@H]1CCNC1=O)n1cccc(NC(=O)c2cc(C)on2)c1=O	–	100000 M⁻¹ s⁻¹	–	–	–	–	–	–	EC50 (Enterovirus [15]): 174 nM
CC[C@@H](C(=O)N[C@H](/C=C/C(=O)OC1CCCCCC1)C[C@@H]1CCNC1=O)n1cccc(NC(=O)c2cc(C)on2)c1=O	–	15000 M⁻¹ s⁻¹	–	–	–	–	–	–	–
CC[C@@H](C(=O)N[C@H](/C=C/C(=O)OC1CCCCC1)C[C@@H]1CCNC1=O)n1cccc(NC(=O)c2cc(C)on2)c1=O	–	23000 M⁻¹ s⁻¹	–	–	–	–	–	–	EC50 (Enterovirus [2]): 313 nM

From ChEMBL document CHEMBL1145131, “Structure-based design, synthesis, and biological evaluation of irreversible human rhinovirus 3C protease inhibitors. 8. Pharmacological optimization of orally bioavailable 2-pyridone-containing peptidomimetics” (J Med Chem, 2003)
